LEDGF integ inh – blocks HIV-1 LEDGF/p75-dependent DNA integration; TR-FRET IN-LEDGF/p75 DNA integration, Eu/Cy5; inhibition, % at 3.7 µM; 370,000 compounds, 0.64% hits; AID 743269;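 active = inhibition above the screen-wide mean plus 3 SD, cut at about 13% in these data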;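 note: signal is the Cy5 over europium emission ratio at 671 and 618 nm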
UHRF1 binding – UHRF1 methyl-DNA binding inhibition. Q96T88. UHRF1 binding to methylated oligo, TR-FRET. inhibition, % at 4.4 µM. 370,000 compounds, 0.75% hits; in the data active = inhibition above about 21%;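 note: UHRF1 SRA domain binding a hemimethylated CpG hairpin DNA probe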
ASAP1 inh – inhibitors of human ASAP1 ArfGAP activity; ASAP1-stimulated ARF1 GTP hydrolysis, GDP FP detection; 360,000 compounds, 0.19% hits; inhibition, % at 16.5 µM; AID 624377; in the data active = inhibition above about 25%
Target sequence (Q9ULH1 325-724 limits assumed): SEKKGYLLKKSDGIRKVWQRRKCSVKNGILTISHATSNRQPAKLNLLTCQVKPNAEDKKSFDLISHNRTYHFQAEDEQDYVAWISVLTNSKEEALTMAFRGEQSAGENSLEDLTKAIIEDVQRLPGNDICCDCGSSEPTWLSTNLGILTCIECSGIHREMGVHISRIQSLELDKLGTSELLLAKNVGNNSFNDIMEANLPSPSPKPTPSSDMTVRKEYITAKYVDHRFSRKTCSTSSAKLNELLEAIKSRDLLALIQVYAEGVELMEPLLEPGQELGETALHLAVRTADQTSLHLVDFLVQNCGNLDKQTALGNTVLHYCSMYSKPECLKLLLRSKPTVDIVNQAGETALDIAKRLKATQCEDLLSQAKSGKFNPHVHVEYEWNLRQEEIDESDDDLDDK
MBD2 inh – MBD2-methylated oligo binding inhibition; Q9UBB5; TR-FRET, MBD2 binding to methylated oligonucleotide; inhibition, % at 4.4 µM; 370,000 compounds, 0.31% hits; in the data active = inhibition above about 13%
TCR CD3 inh – human TCR-CD3 binding inhibition; TAMRA-labeled TCR probe fluorescence, biochemical; inhibition, % at 9.4 µM; 360,000 compounds, 0.37% hits; AID 651800; in the data active = inhibition above about 19%;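 note: recombinant mutant TCR 2C K166C tagged with TAMRA read by polarization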
ARFGAP1 inh – inhibits rat ARF GTPase activating protein 1; Q62848; Arfgap1-stimulated ARF1 GTP hydrolysis, GDP FP detection; inhibition, % at 16.5 µM; 360,000 compounds, 0.26% hits; AID 651572;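 active = inhibition above a per-plate limit, mean inhibition of low control wells plus 3 SD, cut at about 25% in these data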
Target sequence (Q62848 1-136 limits assumed): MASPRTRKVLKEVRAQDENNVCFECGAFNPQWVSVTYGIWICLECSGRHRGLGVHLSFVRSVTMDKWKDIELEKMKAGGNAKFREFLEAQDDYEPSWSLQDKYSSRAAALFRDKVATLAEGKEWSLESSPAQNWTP
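System: truncated rat Arfgap1 GAP domain / Benchmarks: high control wells lacking Arfgap1, low control full reaction with DMSO / Times: compound-enzyme preincubation 20 min, reaction 120 min, detection 60 min, 25 °C / Repeats: one replicate per compound / Also added: human ARF1(Δ1-17)-GTP substrate / Measured by: Tracer-displacement fluorescence polarization with EDTA stop, 620/688 nm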
IN multimer up – HIV-1 integrase multimerization activation, counter-screen | 2,000 compounds, 17% hits | activation, % at 7.7 µM | shares compounds with LEDGF integ inh | TR-FRET HIV-1 integrase multimerization, biochemical; in the data active = activation above about 8.9%
TRFRET interf – counter-screen for LEDGF/p75 integration inhibitors: TR-FRET optical interference; TR-FRET optical interference counterscreen, HIV-1 IN multimerization; shares compounds with LEDGF integ inh; inhibition, % at 7.7 µM; 2,000 tested, under 10 active;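 active = inhibition above the mean over all tested compounds plus 3 SD, which no compound reached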
LEDGF integ conf – confirmation of HIV-1 LEDGF/p75-dependent integration inhibitors; shares compounds with LEDGF integ inh; TR-FRET LEDGF/p75-dependent HIV-1 integration, biochemical; inhibition, % at 3.7 µM; 2,000 compounds, 36% hits; AID 1053136; in the data active = inhibition above about 14%
Numbers stand for hits. An excerpt weighted towards active compounds, which were near 2% of everything screened.

What do the screens show for `O=C1/C(=C/c2ccccc2Cl)N2CCC1CC2`?
LEDGF integ inh: inactive; UHRF1 binding: inactive; ASAP1 inh: inactive; MBD2 inh: inactive; TCR CD3 inh: inactive; ARFGAP1 inh: inactive

Results for O=[N+]([O-])c1cc([As](=O)(O)c2ccc(O)c([N+](=O)[O-])c2)ccc1O ?
LEDGF integ inh: inactive; UHRF1 binding: inactive; ASAP1 inh: inactive; MBD2 inh: inactive; TCR CD3 inh: inactive; ARFGAP1 inh: inactive

How did O=c1[nH]c(=O)n(Cc2ccco2)c(O)c1C=NCc1ccco1 do in these assays?
LEDGF integ inh: 14.7; UHRF1 binding: inactive; ASAP1 inh: inactive; MBD2 inh: inactive; TCR CD3 inh: inactive; ARFGAP1 inh: inactive; IN multimer up: inactive; TRFRET interf: inactive; LEDGF integ conf: inactive

Results for CC(C)CN1Cc2cc(-c3ccccc3)ccc2-n2nncc2C1 ?
LEDGF integ inh: inactive; UHRF1 binding: inactive; ASAP1 inh: inactive; MBD2 inh: inactive; TCR CD3 inh: inactive; ARFGAP1 inh: inactive

How did Cc1cc(C)cc(N2C(=O)NC(=O)/C(=C\C=C\c3ccco3)C2=O)c1 do in these assays?
LEDGF integ inh: 34.5; UHRF1 binding: inactive; ASAP1 inh: inactive; MBD2 inh: inactive; TCR CD3 inh: inactive; ARFGAP1 inh: inactive; IN multimer up: inactive; TRFRET interf: inactive; LEDGF integ conf: 29.3

What do the screens show for `CCCCC(=O)N/N=C/c1c(O)n(Cc2ccco2)c(=O)[nH]c1=O`?
LEDGF integ inh: 26.9; UHRF1 binding: inactive; ASAP1 inh: inactive; MBD2 inh: inactive; TCR CD3 inh: inactive; ARFGAP1 inh: inactive; IN multimer up: inactive; TRFRET interf: inactive; LEDGF integ conf: inactive

Results for O=C1NC(=O)N(c2ccccc2)C(=O)/C1=C\C=C\c1ccccc1 ?
LEDGF integ inh: inactive; UHRF1 binding: inactive; ASAP1 inh: inactive; MBD2 inh: inactive; TCR CD3 inh: inactive; ARFGAP1 inh: inactive

What do the screens show for `O=C1NC(=O)N(Cc2ccc(F)cc2)C(=O)/C1=C\C=C\c1ccco1`?
LEDGF integ inh: 29.6; UHRF1 binding: inactive; ASAP1 inh: inactive; MBD2 inh: inactive; TCR CD3 inh: inactive; ARFGAP1 inh: inactive; IN multimer up: inactive; TRFRET interf: inactive; LEDGF integ conf: 19.9

Results for C=C(C)CC1(CC)C(=O)NC(=S)NC1=O ?
LEDGF integ inh: 20.3; UHRF1 binding: inactive; ASAP1 inh: inactive; MBD2 inh: inactive; TCR CD3 inh: inactive; ARFGAP1 inh: inactive; IN multimer up: inactive; TRFRET interf: inactive; LEDGF integ conf: inactive

What do the screens show for `O=[N+]([O-])c1oc2ccc3ccccc3c2c1CCO`?
LEDGF integ inh: inactive; UHRF1 binding: inactive; ASAP1 inh: inactive; MBD2 inh: inactive; TCR CD3 inh: inactive; ARFGAP1 inh: inactive

What do the screens show for `COP(=S)(OC)Oc1ccc(Sc2ccc(OP(=S)(OC)OC)cc2)cc1`?
LEDGF integ inh: inactive; UHRF1 binding: inactive; ASAP1 inh: inactive; MBD2 inh: inactive; TCR CD3 inh: inactive; ARFGAP1 inh: inactive

What do the screens show for `C=C1C/C(=C/C)C(=O)O[C@@H]2CCN3CC=C(COC(=O)[C@]1(C)O)[C@H]23`?
LEDGF integ inh: inactive; UHRF1 binding: inactive; ASAP1 inh: inactive; MBD2 inh: inactive; TCR CD3 inh: inactive; ARFGAP1 inh: inactive

Results for CC(Cc1ccc(O)cc1)NCC(O)c1ccc(O)c(O)c1 (centres undefined) ?
LEDGF integ inh: 35.2; UHRF1 binding: inactive; ASAP1 inh: inactive; MBD2 inh: inactive; TCR CD3 inh: inactive; ARFGAP1 inh: inactive; IN multimer up: 10.2; TRFRET interf: inactive; LEDGF integ conf: 63.1

How did CN(C)[C@@H]1C(=O)C(C(N)=O)=C(O)[C@@]2(O)C(=O)C3=C(O)c4c(O)ccc(Cl)c4[C@@](C)(O)C3C[C@@H]12 (some centres undefined) do in these assays?
LEDGF integ inh: 27.7; UHRF1 binding: inactive; ASAP1 inh: inactive; MBD2 inh: inactive; TCR CD3 inh: inactive; ARFGAP1 inh: inactive; IN multimer up: 13.8; TRFRET interf: inactive; LEDGF integ conf: 28.1

How did COc1cccc2c1cc([N+](=O)[O-])c1c(C(=O)O)cc3c(c12)OCO3 do in these assays?
LEDGF integ inh: inactive; UHRF1 binding: inactive; ASAP1 inh: inactive; MBD2 inh: inactive; TCR CD3 inh: inactive; ARFGAP1 inh: inactive

How did CNCC(O)c1ccc(O)cc1 (centres undefined) do in these assays?
LEDGF integ inh: inactive; UHRF1 binding: inactive; ASAP1 inh: inactive; MBD2 inh: inactive; TCR CD3 inh: inactive; ARFGAP1 inh: inactive

Results for CCN(CC)CCN=Cc1c(O)n(Cc2ccco2)c(=O)[nH]c1=O ?
LEDGF integ inh: inactive; UHRF1 binding: inactive; ASAP1 inh: inactive; MBD2 inh: inactive; TCR CD3 inh: inactive; ARFGAP1 inh: inactive

How did COc1ccc(CNCCc2ccc(Cl)cc2)c(OC)c1OC do in these assays?
LEDGF integ inh: inactive; UHRF1 binding: inactive; ASAP1 inh: inactive; MBD2 inh: inactive; TCR CD3 inh: inactive; ARFGAP1 inh: inactive

How did CCc1ccc(N2C(=O)NC(=O)/C(=C\C=C\c3ccco3)C2=O)cc1 do in these assays?
LEDGF integ inh: 34.9; UHRF1 binding: inactive; ASAP1 inh: inactive; MBD2 inh: inactive; TCR CD3 inh: inactive; ARFGAP1 inh: inactive; IN multimer up: inactive; TRFRET interf: inactive; LEDGF integ conf: 39.7

How did O=C1NC(=O)C(=Cc2cc3c(cc2[N+](=O)[O-])OCO3)C(=O)N1 do in these assays?
LEDGF integ inh: 20.7; UHRF1 binding: inactive; ASAP1 inh: inactive; MBD2 inh: inactive; TCR CD3 inh: inactive; ARFGAP1 inh: inactive; IN multimer up: inactive; TRFRET interf: inactive; LEDGF integ conf: inactive

What do the screens show for `CCc1nc2ccccc2c(=O)n1-c1ccccc1OC`?
LEDGF integ inh: 24.7; UHRF1 binding: inactive; ASAP1 inh: inactive; MBD2 inh: inactive; TCR CD3 inh: inactive; ARFGAP1 inh: inactive; IN multimer up: inactive; TRFRET interf: inactive; LEDGF integ conf: inactive

How did C=C1C(=O)OC2CCN3CC=C(COC(=O)C(C)(O)C4(CO4)C1C)C23 (centres undefined) do in these assays?
LEDGF integ inh: 37.1; UHRF1 binding: 41.2; ASAP1 inh: inactive; MBD2 inh: inactive; TCR CD3 inh: inactive; ARFGAP1 inh: inactive; IN multimer up: inactive; TRFRET interf: inactive; LEDGF integ conf: inactive

How did CC(C)c1ccc(N2C(=O)NC(=O)/C(=C/C=C/c3ccco3)C2=O)cc1 do in these assays?
LEDGF integ inh: 23.6; UHRF1 binding: inactive; ASAP1 inh: inactive; MBD2 inh: inactive; TCR CD3 inh: inactive; ARFGAP1 inh: inactive; IN multimer up: inactive; TRFRET interf: inactive; LEDGF integ conf: 26.7
